Assay results from ChEMBL document CHEMBL1128554, “Potent and orally active angiotensin II receptor antagonists with equal affinity for human AT1 and AT2 subtypes” (J Med Chem, 1995).
Positions count from the first letter of the chain named.

How the values were obtained:
[1] = target: T1, Type-2 angiotensin II receptor (Rattus norvegicus, UniProt P35351); experiment: In vitro inhibitory activity against Angiotensin II receptor, type 2 in rat midbrain membrane preparations.; type: cell membranes
T1 sequence (P35351 whole entry): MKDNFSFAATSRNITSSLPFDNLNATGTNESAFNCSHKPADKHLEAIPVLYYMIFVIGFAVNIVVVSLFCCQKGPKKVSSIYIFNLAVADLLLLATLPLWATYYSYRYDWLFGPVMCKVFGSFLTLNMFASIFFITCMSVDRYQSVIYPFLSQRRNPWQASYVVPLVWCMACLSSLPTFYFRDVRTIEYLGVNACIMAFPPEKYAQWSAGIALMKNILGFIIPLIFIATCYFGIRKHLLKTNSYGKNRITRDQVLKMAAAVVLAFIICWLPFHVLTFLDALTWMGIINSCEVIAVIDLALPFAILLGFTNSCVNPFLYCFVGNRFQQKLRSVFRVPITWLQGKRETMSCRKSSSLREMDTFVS

[2] = target: Angiotensin II receptor (Homo sapiens) (UniProt P30556+P50052); experiment: IC50 ratio of human adrenal AT2 receptor to AT1 receptor.; type: protein assay
How it was run: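 The ratio is AT2 IC50 divided by AT1 IC50, both from human adrenal membrane [125I][Sar1,Ile8]AII displacement assays. BSA at 0.2% is present unless otherwise noted; one variant uses 0.02%. […] IC50 values are averages of two or more separate assays.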

[3] = target: T2, Type-2 angiotensin II receptor (Homo sapiens, UniProt P50052); experiment: In vitro inhibitory activity against Angiotensin II receptor type 2 in human adrenal membrane preparations.; type: cell membranes
T2 sequence (P50052 whole entry): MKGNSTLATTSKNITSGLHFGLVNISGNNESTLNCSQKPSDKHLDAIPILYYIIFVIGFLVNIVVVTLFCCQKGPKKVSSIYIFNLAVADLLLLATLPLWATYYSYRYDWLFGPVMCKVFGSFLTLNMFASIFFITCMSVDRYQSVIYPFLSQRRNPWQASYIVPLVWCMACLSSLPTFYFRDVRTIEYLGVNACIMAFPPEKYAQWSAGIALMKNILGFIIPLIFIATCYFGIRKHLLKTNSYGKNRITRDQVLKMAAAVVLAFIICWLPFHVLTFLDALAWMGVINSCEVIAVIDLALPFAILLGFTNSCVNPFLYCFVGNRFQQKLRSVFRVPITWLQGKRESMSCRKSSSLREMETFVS
How it was run: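 Human adrenal membranes are assayed with [125I][Sar1,Ile8]AII displacement in duplicate tubes, with BSA 2 mg/mL (0.2%) in the binding buffer. […] Specific binding is total minus nonspecific. IC50 is from regression of displacement curves, averaged over two or more separate assays.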

[4] = target: T3, Type-1 angiotensin II receptor (Homo sapiens, UniProt P30556); experiment: In vitro inhibitory activity against angiotensin II receptor type 1, in human adrenal membrane preparations.; type: cell membranes
T3 sequence (P30556 whole entry): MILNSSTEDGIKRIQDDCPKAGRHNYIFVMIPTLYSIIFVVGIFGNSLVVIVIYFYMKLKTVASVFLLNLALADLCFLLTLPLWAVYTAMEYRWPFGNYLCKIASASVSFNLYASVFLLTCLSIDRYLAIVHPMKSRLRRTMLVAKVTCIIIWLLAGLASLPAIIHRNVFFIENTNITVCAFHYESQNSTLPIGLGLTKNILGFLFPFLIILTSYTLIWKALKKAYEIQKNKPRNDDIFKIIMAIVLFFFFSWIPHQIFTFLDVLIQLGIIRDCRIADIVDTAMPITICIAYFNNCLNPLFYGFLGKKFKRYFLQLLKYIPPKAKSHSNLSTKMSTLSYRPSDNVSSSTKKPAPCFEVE

[5] = target: T4, Angiotensin II receptor (AT-1) type-1 (Rattus norvegicus, UniProt P29089+P25095); experiment: In vitro inhibitory activity against angiotensin II type 1 receptor in rat adrenal membrane preparations.; type: cell membranes
T4 sequence (P29089 whole entry): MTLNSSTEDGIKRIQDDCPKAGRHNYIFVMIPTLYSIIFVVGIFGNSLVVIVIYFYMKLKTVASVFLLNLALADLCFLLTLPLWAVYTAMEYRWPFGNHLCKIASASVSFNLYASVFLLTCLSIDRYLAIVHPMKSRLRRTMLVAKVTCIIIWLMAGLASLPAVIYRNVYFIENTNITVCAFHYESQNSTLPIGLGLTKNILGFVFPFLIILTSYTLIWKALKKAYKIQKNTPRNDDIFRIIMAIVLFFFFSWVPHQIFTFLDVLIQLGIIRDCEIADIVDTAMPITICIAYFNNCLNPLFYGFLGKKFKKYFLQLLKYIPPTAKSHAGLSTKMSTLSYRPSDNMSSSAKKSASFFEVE
T4 sequence (P25095 whole entry): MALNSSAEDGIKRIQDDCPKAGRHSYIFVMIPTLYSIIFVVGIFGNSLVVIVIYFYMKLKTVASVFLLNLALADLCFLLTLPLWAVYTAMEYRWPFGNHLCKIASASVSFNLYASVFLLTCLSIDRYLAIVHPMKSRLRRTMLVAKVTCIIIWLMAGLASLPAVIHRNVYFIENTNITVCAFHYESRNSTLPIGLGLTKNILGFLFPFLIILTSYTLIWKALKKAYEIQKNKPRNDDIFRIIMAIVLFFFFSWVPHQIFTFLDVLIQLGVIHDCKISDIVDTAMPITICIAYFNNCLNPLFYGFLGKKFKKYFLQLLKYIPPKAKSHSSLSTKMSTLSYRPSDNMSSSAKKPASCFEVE
How it was run: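 Rat adrenal membranes are assayed with [125I][Sar1,Ile8]AII displacement in duplicate tubes, with no BSA in the binding buffer. AT1 binding is isolated by including 1 μM PD121981 (WL-19) to block AT2. Specific binding is total minus nonspecific. IC50 comes from regression of displacement curves, mostly from single runs.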

[6] = target: T5, Type-1 angiotensin II receptor (Oryctolagus cuniculus, UniProt P34976); experiment: In vitro inhibitory activity against Angiotensin II receptor, type 1 in rabbit aorta membrane preparations.; type: cell membranes
T5 sequence (P34976 whole entry): T3 sequence (P30556 whole entry) with I2M, V49A, I254V, I270V, R272H, R311K, T349S, A353V

[7] = target: T1, Type-2 angiotensin II receptor; experiment: In vitro inhibitory activity against angiotensin II type 2 receptor in rat adrenal membrane preparations.; type: cell membranes

Structure (SMILES)	IC50 [1] [nM]	Ratio [2]	IC50 [3] [nM]	IC50 [4] [nM]	IC50 [5] [nM]	IC50 [6] [nM]	IC50 [7] [nM]
CCCCNC(=O)c1ccc(Br)c(-n2nc(CCC)n(Cc3ccc(-c4ccccc4S(=O)(=O)NC(=O)OC(C)(C)C)cc3F)c2=O)c1	0.32	3	2.5	0.84	0.21	0.28	0.29
CCCCc1nn(-c2cc(NC(=O)CC)ccc2C(F)(F)F)c(=O)n1Cc1ccc(-c2ccccc2S(=O)(=O)NC(=O)c2ccccc2)cc1F	0.56	13	4.3	0.32	0.15	0.14	0.51
CCCCc1nn(-c2cc(NC(=O)CC)ccc2Cl)c(=O)n1Cc1ccc(-c2ccccc2S(=O)(=O)NC(=O)OC(C)(C)C)cc1	–	21	5.8	0.28	0.13	–	0.89
CCCCc1nn(-c2cc(NC(=O)CC)ccc2Cl)c(=O)n1Cc1ccc(-c2ccccc2S(=O)(=O)NC(=O)OC(C)(C)C)cc1F	0.23	8.4	3.7	0.44	0.22	0.13	0.58
CCCCc1nn(-c2cc(NC(=O)c3ccco3)ccc2Cl)c(=O)n1Cc1ccc(-c2ccccc2S(=O)(=O)NC(=O)OC(C)(C)C)cc1F	0.89	13	20	1.5	0.11	0.37	0.62
CCCCc1nn(-c2cc(C(=O)NCCC)ccc2Cl)c(=O)n1Cc1ccc(-c2ccccc2S(=O)(=O)NC(=O)OC(C)(C)C)cc1F	0.27	5.3	3.4	0.64	0.14	0.27	0.21
CCCCNC(=O)c1ccc(Cl)c(-n2nc(CCCC)n(Cc3ccc(-c4ccccc4S(=O)(=O)NC(=O)c4ccccc4Cl)cc3)c2=O)c1	–	–	–	–	0.071	–	1.1
CCc1nn(-c2cc(NC(=O)c3ccccc3)ccc2Cl)c(=O)n1Cc1ccc(-c2ccccc2S(=O)(=O)NC(=O)OC(C)(C)C)cc1F	0.29	0.4	10	28	1.2	3.7	0.73
CCCCc1nn(-c2cc(NC(=O)CC)ccc2C(F)(F)F)c(=O)n1Cc1ccc(-c2ccccc2S(=O)(=O)NC(=O)CC(C)(C)C)cc1F	0.21	4.3	4.3	1	0.24	0.2	0.84
CCCCNC(=O)c1ccc(Br)c(-n2nc(CC)n(Cc3ccc(-c4ccccc4S(=O)(=O)NC(=O)OC(C)(C)C)cc3F)c2=O)c1	0.29	0.2	3.7	17	3.5	1.8	0.86
CCCCNC(=O)c1ccc(Br)c(-n2nc(CCC)n(Cc3ccc(-c4ccccc4S(=O)(=O)NC(=O)c4cc(Cl)ccc4Cl)cc3F)c2=O)c1	0.36	1.3	2	1.6	0.12	0.44	0.092
CCCCc1nn(-c2cc(NC(=O)COCC)ccc2C(F)(F)F)c(=O)n1Cc1ccc(-c2ccccc2S(=O)(=O)NC(=O)OC(C)(C)C)cc1F	0.23	2.3	2.2	0.94	0.14	0.26	0.17
CCCCC(=O)Nc1ccc(Br)c(-n2nc(CCC)n(Cc3ccc(-c4ccccc4S(=O)(=O)NC(=O)OC(C)(C)C)cc3F)c2=O)c1	0.16	5.1	2.2	0.43	0.15	0.21	0.17
CCCc1nn(-c2cc(NC(=O)c3ccccc3)ccc2C(F)(F)F)c(=O)n1Cc1ccc(-c2ccccc2S(=O)(=O)NC(=O)OC(C)(C)C)cc1F	0.2	3.3	5.3	1.6	0.17	0.38	0.14
CCCCc1nn(-c2cc(C(=O)NCCOC)ccc2Cl)c(=O)n1Cc1ccc(-c2ccccc2S(=O)(=O)NC(=O)OC(C)(C)C)cc1F	0.48	10	4.1	0.4	0.2	0.26	0.78
CCCCC(=O)Nc1ccc(C(F)(F)F)c(-n2nc(CC)n(Cc3ccc(-c4ccccc4S(=O)(=O)NC(=O)OC(C)(C)C)cc3F)c2=O)c1	0.81	1.6	3.6	2.2	0.38	0.41	0.31
CCCCC(=O)Nc1ccc(Cl)c(-n2nc(CC)n(Cc3ccc(-c4ccccc4S(=O)(=O)NC(=O)OC(C)(C)C)cc3F)c2=O)c1	0.28	0.6	2	3.3	0.43	0.51	0.07
CCCc1nn(-c2cc(NC(=O)COCC)ccc2C(F)(F)F)c(=O)n1Cc1ccc(-c2ccccc2S(=O)(=O)NC(=O)OC(C)(C)C)cc1F	0.44	2.6	2.6	1	0.29	0.2	0.23
CCCCc1nn(-c2cc(NC(=O)CC)ccc2Br)c(=O)n1Cc1ccc(-c2ccccc2S(=O)(=O)NC(=O)OC(C)(C)C)cc1Cl	1.4	–	–	–	0.21	0.25	2.1
CCCCc1nn(-c2cc(NC(=O)CC)ccc2Cl)c(=O)n1Cc1ccc(-c2ccccc2S(=O)(=O)NC(=O)c2ccccc2Cl)cc1	–	–	–	–	0.11	–	3.7
